Here are results for 1 compound from article PMC9044438 (Cell reports, 2022).

The test system of the test is HCT116 cells. The test is described as follows: RNA-seq of nuclear RNA from HCT116 cells electroporated with peptide. Format: cell-based, human. The following applies: 10 μM Nutlin-3a, 3 h, versus DMSO. The method in brief: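 HCT116 cells were trypsinized and electroporated with 0 or 10 μM peptide into antibiotic-free McCoy's 5A (serum-free in the second run). They then went to medium with 0.1% DMSO or 10 μM Nutlin-3a, plus 200 nM peptide in peptide wells, for 3 h at 37°C. Nuclei were isolated in 0.5% NP-40 lysis buffer, and nuclear RNA was TRIzol-extracted with extra phenol/chloroform cleanup.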

As for `COc1ccc(C2=N[C@@H](c3ccc(Cl)cc3)[C@@H](c3ccc(Cl)cc3)N2C(=O)N2CCNC(=O)C2)c(OC(C)C)c1` [Nutlin-3a], the “expression of p53 target genes” value was “induced expression of p53 target genes”.
